Data taken from ChEMBL document CHEMBL3600297, “N-Sulfonyl-aminobiaryls as Antitubulin Agents and Inhibitors of Signal Transducers and Activators of Transcription 3 (STAT3) Signaling” (J Med Chem, 2015).
Blank lines part the entries; values can stand above or below the molecule they belong to. Calls of active or inactive are those of the source. The calls are words filed in the database; no cut-off is given here.

Key:
Tubulin (Sus scrofa) [1] = target: T1, Tubulin (Sus scrofa) (UniProt P02554+P02550); test: Inhibition of porcine tubulin polymerization measured every min for 30 mins by spectrophotometric analysis; type: protein assay
Method in brief: (§1)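 Cold porcine tubulin (>99% pure) in G-PEM buffer (80 mM PIPES, 2 mM MgCl2, 0.5 mM EGTA, 1 mM GTP, pH 6.9) with 15% glycerol, with or without compound. Kinetic turbidity at 340 nm, read each minute for 30 min at 37 °C. DMSO control.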

Tubulin = test: Displacement of [3H]-colchicine from tubulin (unknown origin) preincubated with protein for 1 hr followed by [3H]-colchicine addition measured after 3 hrs by scintillation counting analysis; type: protein-complex assay, Homo sapiens
A549 [2] = test: Induction of microtubule destabilization in human A549 cells at 1 uM after 24 hrs by DAPI staining-based immunofluorescence confocal microscopic analysis; type: cell-based
Method in brief: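 A549 seeded sparsely on chamber slides and treated 24 h; cold MeOH fixation (−20 °C, 15 min), blocked with 0.1% Triton X-100 in PBS 30 min at 37 °C. Monoclonal anti-β-tubulin 1 h at 37 °C, then FITC anti-mouse IgG, DAPI nuclear counterstain; confocal imaging.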

Tubulin (Sus scrofa) [3] = target: T1, Tubulin (Sus scrofa); test: Inhibition of porcine tubulin polymerization at 10 uM measured every min for 30 mins by spectrophotometric analysis; type: protein assay; method in brief: as §1
[4] = Cytotoxicity against human Hep3B cells assessed as growth inhibition after 48 hrs by sulforhodamine B assay; type: functional, Hep 3B2
Method in brief: (§2)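 Seeded at (3−5) × 10^3 cells/well. A time-zero plate was TCA-fixed after attachment. Next day, cells got vehicle (0.1% DMSO) or a rising concentration gradient for 48 h, then 10% TCA fixation, 0.4% SRB in 1% AcOH, A515 read. GI50 taken relative to the time-zero absorbance; at least three independent runs, mean ± SD.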

PC-3 = test: Cytotoxicity against human PC3 cells assessed as growth inhibition after 48 hrs by sulforhodamine B assay; type: functional; settings: PC-3, 48 h; method in brief: as §2
ASPC1 = test: Cytotoxicity against human AsPC1 cells assessed as growth inhibition after 48 hrs by sulforhodamine B assay; type: functional; settings: ASPC1, 48 h; method in brief: as §2
A549 [5] = test: Cytotoxicity against human A549 cells assessed as growth inhibition after 48 hrs by sulforhodamine B assay; type: functional; settings: A549, 48 h; method in brief: as §2
A549 [6] = test: Effect on G2/M phase in human A549 cells after 24 hrs by propidium iodide staining-based flow cytometric analysis; type: functional, cell-based
Method in brief: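 A549 given the indicated concentration for 24 h, fixed in 75% ethanol overnight at −20 °C, washed in cold PBS, 30 min in phosphate–citric acid buffer pH 7.8 at room temperature. Stained with propidium iodide buffer containing 0.1% Triton X-100 and RNase A; DNA content read on a FACScan.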

T1 sequence (P02550 whole entry, looked up): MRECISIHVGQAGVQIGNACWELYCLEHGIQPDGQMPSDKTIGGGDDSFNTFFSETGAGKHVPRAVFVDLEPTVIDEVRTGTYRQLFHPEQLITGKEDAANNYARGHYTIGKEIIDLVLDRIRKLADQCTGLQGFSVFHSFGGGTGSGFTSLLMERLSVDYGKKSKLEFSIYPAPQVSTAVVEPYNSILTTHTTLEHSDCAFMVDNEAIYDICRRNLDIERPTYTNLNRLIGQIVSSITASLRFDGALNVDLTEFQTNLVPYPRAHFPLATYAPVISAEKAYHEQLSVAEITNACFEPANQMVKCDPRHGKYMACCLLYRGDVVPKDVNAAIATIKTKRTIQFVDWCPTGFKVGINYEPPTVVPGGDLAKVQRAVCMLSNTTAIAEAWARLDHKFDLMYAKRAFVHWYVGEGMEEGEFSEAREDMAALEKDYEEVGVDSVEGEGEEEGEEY
T1 sequence (P02554 whole entry, looked up): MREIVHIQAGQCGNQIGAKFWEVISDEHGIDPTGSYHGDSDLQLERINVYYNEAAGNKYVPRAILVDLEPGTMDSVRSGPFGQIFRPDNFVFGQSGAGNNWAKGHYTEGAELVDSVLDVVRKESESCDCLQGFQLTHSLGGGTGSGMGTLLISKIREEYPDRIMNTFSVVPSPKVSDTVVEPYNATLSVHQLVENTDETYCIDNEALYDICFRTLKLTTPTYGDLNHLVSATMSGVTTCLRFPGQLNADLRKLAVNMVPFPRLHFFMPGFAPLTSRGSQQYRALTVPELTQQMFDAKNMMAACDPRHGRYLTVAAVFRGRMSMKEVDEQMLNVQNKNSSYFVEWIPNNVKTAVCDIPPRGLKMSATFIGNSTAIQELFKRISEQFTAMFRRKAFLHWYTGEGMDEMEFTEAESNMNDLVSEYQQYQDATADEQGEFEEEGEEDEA

inhibition (Tubulin (Sus scrofa) [1]): Dose-dependent effect
IC50 (Tubulin): 670 nM
Compound: COc1ccc(S(=O)(=O)Nc2ccccc2-c2ccc(C#N)c(F)c2)cc1

inhibition (Tubulin (Sus scrofa) [3]): Active
Compound: CC[C@]1(O)C[C@H]2CN(CCc3c([nH]c4ccccc34)[C@@](C(=O)OC)(c3cc4c(cc3OC)N(C=O)[C@H]3[C@@](O)(C(=O)OC)[C@H](OC(C)=O)[C@]5(CC)C=CCN6CC[C@]43[C@@H]65)C2)C1
Activity (A549 [2]): Active

Compound: COc1ccc(S(=O)(=O)Nc2ccccc2-c2ccc(F)c(F)c2)cc1
GI50 [4]: 150 nM
GI50 (PC-3): 190 nM
GI50 (ASPC1): 280 nM
GI50 (A549 [5]): 300 nM

Compound: Cc1ccc(S(=O)(=O)OCC(=O)Nc2ccc(C(=O)O)c(O)c2)cc1
Activity (A549 [6]): inactive

Compound: COc1ccc(S(=O)(=O)Nc2cccnc2Nc2ccc(O)cc2)cc1 [ABT-751]
GI50 [4]: 840 nM
GI50 (PC-3): 620 nM
GI50 (ASPC1): 4110 nM
GI50 (A549 [5]): 5330 nM

Compound: COc1ccc(S(=O)(=O)N(CCCl)c2ccccc2-c2ccc(C#N)cc2)cc1
GI50 [4]: 1550 nM
GI50 (PC-3): 6520 nM
GI50 (ASPC1): 4790 nM
GI50 (A549 [5]): 1500 nM
